Legend:
[1] = Lipophilicity, logP of compound; type: physicochemical; settings: octanol/water
[2] = Toxicity in C57BL/6 mouse at 10 mg/kg, iv or po; type: organism-based; settings: in vivo
[3] = Volume of distribution in C57 Black mouse brain at 10 mg/kg, iv; type: ADME, organism-based
Procedure, shortened: (§1)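 Male C57BL/6 mice (n = 3) dosed at 10 mg/kg by IV or oral (PO) route. Dosing solutions were formulated in 10% DMSO, 10% cremaphor and 80% saline. Compound levels were measured in plasma and tissues over time, and values are given as mean ± SEM.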

[4] = Half life in C57 Black mouse kidney at 10 mg/kg, po; type: ADME, organism-based; procedure, shortened: as §1
[5] = Intrinsic clearance in human microsomes at 1 uM up to 120 mins by HPLC/MS-MS analysis; type: ADME, Microsome
[6] = Stability in human plasma assessed as parent compound remaining at 1 uM after 2 hrs by HPC-MS/MS analysis; type: ADME, cell-free; settings: read-out: Stabilty
Procedure, shortened: (§2)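 Buffer containing test compound at 1 µM was mixed with human or mouse blood plasma and incubated at 37 °C for 60–120 min. Parent compound remaining gave the plasma half-life and the percentage stable at 2 h.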

[7] = AUCall in C57 Black mouse spleen at 10 mg/kg, po; type: ADME, organism-based; parameters: dose 10 mg/kg
Procedure, shortened: (§3)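 Male C57BL/6 mice were given a single 10 mg/kg dose either intravenously or orally. The oral and IV solutions were formulated in 10% DMSO, 10% cremaphor and 80% saline. Concentrations in plasma and in the tissues collected were determined after dosing, with n = 3 per route. Values are given as mean ± SEM.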

[8] = AUClast in C57 Black mouse muscle at 10 mg/kg, iv; type: ADME, organism-based, Muscle tissue; parameters: time 0 - last, route intravenous, dose 10 mg/kg; procedure, shortened: as §3
[9] = AUCinfinity in C57 Black mouse spleen at 10 mg/kg, iv; type: ADME, organism-based; parameters: time infinity, route intravenous, dose 10 mg/kg; procedure, shortened: as §3
[10] = Cmax in C57 Black mouse kidney at 10 mg/kg, po; type: ADME, organism-based; parameters: route oral, dose 10 mg/kg; procedure, shortened: as §3
[11] = Clearance in C57 Black mouse assessed as liver blood flow at 10 mg/kg, iv or po; type: ADME, organism-based; settings: in vivo
[12] = Metabolic stability in human hepatocytes assessed as hepatic extraction ratio at 1 uM up to 120 mins by HPLC-MS/MS analysis; type: ADME, cell-based, Hepatocyte
Procedure, shortened: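 Cryopreserved hepatocytes (human or mouse) added to buffer containing compound at 1 µM; incubated at 37 °C up to 120 min, stopped with acetonitrile containing internal standard. Centrifuged supernatant analysed for parent compound by HPLC-MS/MS; n = 2. Half-life and intrinsic clearance (µL/min/10^6 cells) derived; extraction ratio reported from these.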

[13] = AUCall in C57 Black mouse plasma at 10 mg/kg, iv; type: ADME, organism-based; parameters: dose 10 mg/kg; procedure, shortened: as §3
[14] = biological target: CYP2D6 (Homo sapiens, UniProt P10635); test: Inhibition of human CYP2D6 using fluorogenic substrate incubated for 60 mins in presence of NADPH by fluorescence assay relative to control; type: ADME; settings: probe fluorogenic substrate
Procedure, shortened: (§4)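 Baculosomes each expressing a single cDNA-derived human P450 isozyme were incubated with compound at 10 µM, a fluorogenic substrate and NADPH. Incubation was at 37 °C for at least 60 min before fluorescence was read, n = 3.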

[15] = Tmax in C57 Black mouse brain at 10 mg/kg, iv; type: ADME, organism-based; procedure, shortened: as §1
[16] = AUClast in C57 Black mouse spleen at 10 mg/kg, iv; type: ADME, organism-based; parameters: time 0 - last, route intravenous, dose 10 mg/kg; procedure, shortened: as §3
[17] = AUCinfinity in C57 Black mouse plasma at 10 mg/kg, po; type: ADME, organism-based; parameters: route oral, time infinity, dose 10 mg/kg; procedure, shortened: as §3
[18] = Tmax in C57 Black mouse brain at 10 mg/kg, po; type: ADME, organism-based; procedure, shortened: as §1
[19] = AUCall in C57 Black mouse brain at 10 mg/kg, po; type: ADME, organism-based; parameters: dose 10 mg/kg; procedure, shortened: as §3
[20] = AUCinfinity in C57 Black mouse kidney at 10 mg/kg, iv; type: ADME, organism-based; parameters: route intravenous, time infinity, dose 10 mg/kg; procedure, shortened: as §3
[21] = biological target: T1, CYP1A2 (Homo sapiens, UniProt P05177); test: Inhibition of human CYP1A2 using fluorogenic substrate incubated for 60 mins in presence of NADPH by fluorescence assay relative to control; type: ADME; settings: probe fluorogenic substrate; procedure, shortened: as §4
T1 sequence (P05177 whole entry): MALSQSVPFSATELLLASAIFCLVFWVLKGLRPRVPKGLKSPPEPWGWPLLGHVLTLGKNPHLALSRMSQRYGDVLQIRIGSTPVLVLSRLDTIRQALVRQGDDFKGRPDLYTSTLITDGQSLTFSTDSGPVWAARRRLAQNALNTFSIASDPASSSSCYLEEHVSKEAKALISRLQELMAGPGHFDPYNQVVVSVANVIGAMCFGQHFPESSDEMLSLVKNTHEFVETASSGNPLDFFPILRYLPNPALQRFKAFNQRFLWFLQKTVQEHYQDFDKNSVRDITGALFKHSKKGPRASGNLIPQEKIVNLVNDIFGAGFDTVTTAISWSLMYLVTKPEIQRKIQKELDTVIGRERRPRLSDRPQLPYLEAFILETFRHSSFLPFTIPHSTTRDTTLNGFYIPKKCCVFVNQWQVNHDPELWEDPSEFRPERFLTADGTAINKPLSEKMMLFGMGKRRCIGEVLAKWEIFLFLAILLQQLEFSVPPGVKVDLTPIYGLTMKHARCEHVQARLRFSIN

[22] = Cmax in C57 Black mouse muscle at 10 mg/kg, iv; type: ADME, organism-based, Muscle tissue; parameters: route intravenous, dose 10 mg/kg; procedure, shortened: as §3
[23] = Cmax in C57 Black mouse liver at 10 mg/kg, po; type: ADME, organism-based; parameters: route oral, dose 10 mg/kg; procedure, shortened: as §3
[24] = Half life in mouse microsomes at 1 uM up to 120 mins by HPLC/MS-MS analysis; type: ADME, Microsome
[25] = Half life in mouse hepatocytes at 1 uM up to 120 mins by HPLC-MS/MS analysis; type: ADME, cell-based, Hepatocyte
[26] = AUClast in C57 Black mouse kidney at 10 mg/kg, iv; type: ADME, organism-based; parameters: route intravenous, time 0 - last, dose 10 mg/kg; procedure, shortened: as §3
[27] = Intrinsic clearance in mouse hepatocytes at 1 uM up to 120 mins by HPLC-MS/MS analysis; type: ADME, cell-based, Hepatocyte; settings: 2 h
[28] = AUCall in C57 Black mouse brain at 10 mg/kg, iv; type: ADME, organism-based; parameters: dose 10 mg/kg; procedure, shortened: as §3
[29] = Tmax in C57 Black mouse liver at 10 mg/kg, iv; type: ADME, organism-based; procedure, shortened: as §1
[30] = AUClast in C57 Black mouse spleen at 10 mg/kg, po; type: ADME, organism-based; parameters: time 0 - last, route oral, dose 10 mg/kg; procedure, shortened: as §3
[31] = Half life in C57 Black mouse kidney at 10 mg/kg, iv; type: ADME, organism-based; procedure, shortened: as §1
[32] = AUCall in C57 Black mouse spleen at 10 mg/kg, iv; type: ADME, organism-based; parameters: dose 10 mg/kg; procedure, shortened: as §3
[33] = Cmax in C57 Black mouse spleen at 10 mg/kg, iv; type: ADME, organism-based; parameters: route intravenous, dose 10 mg/kg; procedure, shortened: as §3
[34] = Half life in human plasma at 1 uM after 60 to 120 mins by HPLC-MS/MS analysis; type: ADME, cell-free; settings: time 60-120 min; procedure, shortened: as §2
[35] = Cmax in C57 Black mouse plasma at 10 mg/kg, po; type: ADME, organism-based; parameters: route oral, dose 10 mg/kg; procedure, shortened: as §3
[36] = Half life in C57 Black mouse plasma at 10 mg/kg, iv; type: ADME, organism-based; procedure, shortened: as §1
[37] = Tmax in C57 Black mouse kidney at 10 mg/kg, po; type: ADME, organism-based; procedure, shortened: as §1
[38] = Tmax in C57 Black mouse plasma at 10 mg/kg, iv; type: ADME, organism-based; procedure, shortened: as §1
[39] = Tmax in C57 Black mouse spleen at 10 mg/kg, iv; type: ADME, organism-based; procedure, shortened: as §1
[40] = Half life in C57 Black mouse brain at 10 mg/kg, po; type: ADME, organism-based; procedure, shortened: as §3
[41] = AUCinfinity in C57 Black mouse spleen at 10 mg/kg, po; type: ADME, organism-based; parameters: time infinity, route oral, dose 10 mg/kg; procedure, shortened: as §3

Sequence of CYP2D6 (P10635 whole entry): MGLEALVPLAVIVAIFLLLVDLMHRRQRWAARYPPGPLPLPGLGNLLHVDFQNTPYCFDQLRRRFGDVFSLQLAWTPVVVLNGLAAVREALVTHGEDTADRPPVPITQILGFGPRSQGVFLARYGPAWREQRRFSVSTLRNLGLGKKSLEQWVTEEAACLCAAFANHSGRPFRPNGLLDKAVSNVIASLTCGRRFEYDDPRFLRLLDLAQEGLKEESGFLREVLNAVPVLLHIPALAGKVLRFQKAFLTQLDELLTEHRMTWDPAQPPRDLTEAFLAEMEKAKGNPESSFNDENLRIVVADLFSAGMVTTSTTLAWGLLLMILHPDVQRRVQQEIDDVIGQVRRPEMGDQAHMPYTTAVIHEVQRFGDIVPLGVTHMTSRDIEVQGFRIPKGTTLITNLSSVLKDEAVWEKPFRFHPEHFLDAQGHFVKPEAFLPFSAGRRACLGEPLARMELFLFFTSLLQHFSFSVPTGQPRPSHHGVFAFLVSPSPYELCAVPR

With `O=C(CCCc1cccs1)N1CCN(c2ccc(C(F)(F)F)cc2)CC1` the logP [1] was 4.79, the Activity [2] was “Non-Toxic” and the Vd [3] was 1.83 L/kg. For the same compound, the half-life [4] was 34.2 min, the microsomal CLint at 1 µM [5] was 116 µL/min/mg and the remaining at 2 h, 1 µM [6] was 80%. For the same compound, the AUC [7] was 1260 ng·h/mL, the AUC(0-t) [8] was 77.3 ng·h/mL and the AUC(0-inf) [9] was 475 ng·h/mL. It also gave a Cmax [10] of 1640 ng/mL, a clearance [11] of 90 mL/min/kg and a hepatic extraction ratio at 2 h, 1 µM [12] of 0.98. For the same compound, the AUC [13] was 240 ng·h/mL, the inhibition at 1 h [14] was -2.7% and the Tmax [15] was 1.8 min. It also gave an AUC(0-t) [16] of 463 ng·h/mL, an AUC(0-inf) [17] of 523 ng·h/mL and a Tmax [18] of 15 min. The AUC [19] was 763 ng·h/mL, the AUC(0-inf) [20] was 348 ng·h/mL and the inhibition at 1 h [21] was 53.7%. For the same compound, the Cmax [22] was 165 ng/mL, the Cmax [23] was 4880 ng/mL and the half-life at 1 µM [24] was 6 min. For the same compound, the half-life at 1 µM [25] was 126 min, the AUC(0-t) [26] was 320 ng·h/mL and the CLH [27] was 8 µL/min. For the same compound, the AUC [28] was 246 ng·h/mL, the Tmax [29] was 1.8 min and the AUC(0-t) [30] was 1260 ng·h/mL. It also gave a half-life [31] of 45.6 min, an AUC [32] of 463 ng·h/mL and a Cmax [33] of 587 ng/mL. The half-life at 1 µM [34] was 808 min, the Cmax [35] was 787 ng/mL and the half-life [36] was 27 min. For the same compound, the Tmax [37] was 15 min, the Tmax [38] was 1.8 min and the Tmax [39] was 1.8 min. The half-life [40] was 27.6 min and the AUC(0-inf) [41] was 1270 ng·h/mL.

Source: ChEMBL document CHEMBL4765370, “Design, synthesis, and biological evaluation of aryl piperazines with potential as antidiabetic agents via the stimulation of glucose uptake and inhibition of NADH:ubiquinone oxidoreductase” (Eur J Med Chem, 2020)
